Screening results as filed in PubChem.
Only some compounds are listed: those with a hit (about 2.6% of all), similar ones and a draw of the others.
ABHD4 inh: inhibits mouse alpha/beta hydrolase domain 4; purified mABHD4, FP-Rh probe fluorescence polarization; AID 720543; inhibition, % at 8.92 µM; Q8VD66; hit rate 0.54% among 370,000;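 active means inhibition exceeding the mean over every tested compound plus 3 SD, cut at about 30% in these data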;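 further: 0% = plate median of compound wells and 100% = S159A mutant with DMSO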
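Test system: mABHD4 protein; Read-out basis: % inhibition; Incubation: 45 min + 60 min at 25 °C; Repeats: single replicate; Technique: fluorescence polarization with parallel and perpendicular emission, 525/598 nm; Compound: 8.92 µM, single dose; Benchmarks: full inhibition S159A mutant plus DMSO, zero as sample-well median.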
SIAE inh: inhibitors of human sialic acid acetylesterase SIAE. Q9HAT2. SIAE FP-Rh probe binding, fluorescence polarization. inhibition, % at 9.66 µM. hit rate 0.69% among 370,000. AID 1053197;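 active means inhibition above a cutoff: mean of compounds within the control limits plus 3 SD of those, cut at about 17% in these data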;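 further: 0% = plate median of compound wells and 100% = probe without SIAE protein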
Target sequence (Q9HAT2 whole entry, looked up): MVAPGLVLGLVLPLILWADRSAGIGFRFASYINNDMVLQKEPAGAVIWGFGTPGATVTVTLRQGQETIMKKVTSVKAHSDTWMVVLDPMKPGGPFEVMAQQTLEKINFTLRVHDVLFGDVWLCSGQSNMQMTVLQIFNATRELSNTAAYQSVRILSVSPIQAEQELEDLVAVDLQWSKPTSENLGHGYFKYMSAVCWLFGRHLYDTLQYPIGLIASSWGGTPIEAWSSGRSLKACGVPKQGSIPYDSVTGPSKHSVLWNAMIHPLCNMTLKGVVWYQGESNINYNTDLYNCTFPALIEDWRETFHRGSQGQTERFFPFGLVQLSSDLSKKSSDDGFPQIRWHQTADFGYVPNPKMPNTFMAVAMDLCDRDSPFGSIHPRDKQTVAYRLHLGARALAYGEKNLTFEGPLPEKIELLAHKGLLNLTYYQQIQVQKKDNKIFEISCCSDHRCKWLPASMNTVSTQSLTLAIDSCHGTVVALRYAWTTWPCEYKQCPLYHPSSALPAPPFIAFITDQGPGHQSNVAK
HTRA1 inhibitor: HTRA1 (human) protease inhibition | Q92743 | inhibition, % at 5.96 µM | hit rate 0.5% among 340,000 | AID 504803 | recombinant HTRA1, FP-rhodamine activity-based probe, fluorescence polarization; in the data active means inhibition above about 36%;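 further: 0% = enzyme with DMSO and 100% = wells lacking enzyme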
PRMT1 inh: PRMT1 (human) inhibition, primary screen; hit rate 1.3% among 370,000; recombinant PRMT1, activity-based probe fluorescence polarization; Q99873; AID 652257; inhibition, % at 2.79 µM;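 active means inhibition above about 21% made by adding two undisclosed values, limit read from the data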
TCR CD3 inh: blocks the human TCR-CD3 interaction; TAMRA-labeled TCR probe fluorescence, biochemical; inhibition, % at 9.4 µM; hit rate 0.37% among 360,000; AID 651800; in the data active means inhibition above about 19%;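 further: recombinant mutant TCR 2C K166C tagged with TAMRA read by polarization; 0% = receptor in buffer alone and 100% = receptor with positive control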
An asterisk follows results filed as active.

How did CCCCCCCCCCCCCCCC[N+](C)(C)CCN(Cc1ccc(OC)cc1)c1ncccn1 do in these assays?
HTRA1 inhibitor: 52*

Results for CCCCOc1ccc(C(=O)n2ccc3ccc(-c4ccc5ccn(Cc6ccc(OC)cc6)c5c4)cc32)cc1 ?
ABHD4 inh: -17; SIAE inh: -5; PRMT1 inh: 4

Results for N#CCCCN1C(=O)C(=C(C#N)C#N)c2ccccc21 ?
ABHD4 inh: 3; SIAE inh: 5; HTRA1 inhibitor: 10; PRMT1 inh: 24*; TCR CD3 inh: 6

What do the screens show for `Cc1cc(-c2cc(-c3ccc(Cl)cc3)nc(N)c2C#N)co1`?
ABHD4 inh: 11; SIAE inh: 4; HTRA1 inhibitor: 15; PRMT1 inh: 39*; TCR CD3 inh: 6

What do the screens show for `CCOC(=O)C(NC(=O)CCl)(Nc1sc(C)c(CC)c1C#N)C(F)(F)F` (stereo not given)?
ABHD4 inh: -1; SIAE inh: 11; HTRA1 inhibitor: -17; PRMT1 inh: 22*; TCR CD3 inh: 2

Results for COC(=O)CCC(=O)OC1(C)C(=O)C2=CN(C3CC3)C(c3ccc(OC)cc3)=CC2=C(Br)C1=O (stereo not given) ?
ABHD4 inh: 12; SIAE inh: 14; HTRA1 inhibitor: 35; PRMT1 inh: 12; TCR CD3 inh: -1

Results for COC(=O)c1cc(C)nc(Sc2ccccc2N)n1 ?
ABHD4 inh: -1; SIAE inh: 6; PRMT1 inh: 25*; TCR CD3 inh: 2

How did N#C/C(=C/c1cn(-c2ccccc2)nc1-c1cccc(S(=O)(=O)N2CCOCC2)c1)C(=O)NCc1ccco1 do in these assays?
ABHD4 inh: -1; SIAE inh: -3; HTRA1 inhibitor: 1; PRMT1 inh: 23*; TCR CD3 inh: -4

What do the screens show for `COc1ccccc1Cc1c(C2CCCCC2)nc2c(C)cc(Br)cn12`?
ABHD4 inh: -3; SIAE inh: -7; PRMT1 inh: 4; TCR CD3 inh: -1

Results for O=C(CCS(=O)(=O)c1ccccc1)Nc1ccc(F)cc1F ?
ABHD4 inh: -2; SIAE inh: -5; PRMT1 inh: -2

Results for O=C1CSc2ccc(C(=O)Nc3cccc(S(=O)(=O)Nc4ccc(Br)cc4)c3)cc2N1 ?
ABHD4 inh: -211; SIAE inh: -193; HTRA1 inhibitor: -160; PRMT1 inh: 21*; TCR CD3 inh: 11

How did COC(=O)[C@]12C[C@H](CC(=O)N3CCOCC3)C(=O)N(CCC3=CCCCC3)C1=C[C@H](C(C)C)O[C@@H]2C1CC1 do in these assays?
ABHD4 inh: -2; SIAE inh: -1; PRMT1 inh: 1

What do the screens show for `CCOc1ccccc1-c1c2cc(O)c(=O)cc-2oc2cc(O)c(O)cc12`?
HTRA1 inhibitor: 85*

What do the screens show for `COC(=O)C1=C(C)NC(=O)/C1=C\N(C)C`?
ABHD4 inh: 4; SIAE inh: 10; HTRA1 inhibitor: 18; PRMT1 inh: 25*; TCR CD3 inh: 16

How did CCc1c(O)nc(SCC(=O)c2ccccc2)n(-c2ccccc2)c1=O do in these assays?
ABHD4 inh: 0; SIAE inh: 5; HTRA1 inhibitor: 8; PRMT1 inh: 24*; TCR CD3 inh: 2

What do the screens show for `O=C(c1ccc(-c2cccc([N+](=O)[O-])c2)o1)N1CCN(c2ccc([N+](=O)[O-])cc2)CC1`?
ABHD4 inh: 4; SIAE inh: 3; HTRA1 inhibitor: -6; PRMT1 inh: 3; TCR CD3 inh: 3

Results for CC1(C)c2ssc(=S)c2-c2ccccc2N1C(=O)c1ccco1 ?
ABHD4 inh: -7; SIAE inh: 22*; HTRA1 inhibitor: 5; PRMT1 inh: 1; TCR CD3 inh: -1

What do the screens show for `COc1ccc(C(=O)CSc2nnc(-c3ccco3)n2C)cc1`?
ABHD4 inh: -5; SIAE inh: 9; HTRA1 inhibitor: 0; PRMT1 inh: 24*; TCR CD3 inh: -3

How did CCC(=O)Nc1nc(-c2ccc3c(c2)OCCO3)cs1 do in these assays?
ABHD4 inh: -2; SIAE inh: 0; HTRA1 inhibitor: -3; PRMT1 inh: -4; TCR CD3 inh: 1

What do the screens show for `CC1OC23CCCCC2C(C#N)(C(=N)O3)C1(C#N)C#N` (stereo not given)?
ABHD4 inh: 8; SIAE inh: 5; HTRA1 inhibitor: 5; PRMT1 inh: 7; TCR CD3 inh: -3

What do the screens show for `COc1ccc(Cn2cc(CN3CC=CS3(=O)=O)nn2)cc1`?
ABHD4 inh: -1; SIAE inh: 1; PRMT1 inh: 7

What do the screens show for `O=C(O)c1cccc(-n2cccc2/C=N/O)c1`?
ABHD4 inh: 4; SIAE inh: 2; HTRA1 inhibitor: 4; PRMT1 inh: 0; TCR CD3 inh: 0

How did C[C@H]1[C@H](NC(=O)c2ccc(Cl)c(Cl)c2)CC[C@@]23CCCN2C(=O)CCC[C@@H]13 do in these assays?
ABHD4 inh: 2; SIAE inh: 7; PRMT1 inh: 0

What do the screens show for `CC(C)c1nnc(NC(=O)c2cccc(NC(=O)C(F)(F)F)c2)s1`?
ABHD4 inh: 0; SIAE inh: -6; HTRA1 inhibitor: 1; PRMT1 inh: 22*; TCR CD3 inh: -2

What do the screens show for `C(=N/N1CCN(c2ccccc2)CC1)/c1ccco1`?
ABHD4 inh: 3; SIAE inh: 3; PRMT1 inh: 2

What do the screens show for `CCn1c(C)cc(/C=C2/NC(=O)N(Cc3ccccc3F)C2=O)c1C`?
ABHD4 inh: 10; SIAE inh: 7; HTRA1 inhibitor: -3; PRMT1 inh: 4; TCR CD3 inh: 1

How did Cc1c[nH]c2cccc(-c3ccc(OCc4ccccc4)cc3)c12 do in these assays?
ABHD4 inh: -5; SIAE inh: 12; PRMT1 inh: -1

What do the screens show for `CCOC(=O)c1cc2n(c1/N=C/N(C)C)-c1ccccc1C2=O`?
ABHD4 inh: 4; SIAE inh: 0; HTRA1 inhibitor: 5; PRMT1 inh: 23*; TCR CD3 inh: -7

Results for O=C(O)c1cc(O)c2c(c1)C(=O)c1cccc(O)c1C2=O ?
ABHD4 inh: 98*; SIAE inh: 12; HTRA1 inhibitor: 31; PRMT1 inh: 32*; TCR CD3 inh: 11

What do the screens show for `Fc1ccc(Cn2ccc3ccc(-c4ccc5ccn(Cc6ccc(F)cc6)c5c4)cc32)cc1`?
ABHD4 inh: 5; SIAE inh: 2; PRMT1 inh: -2

How did CC1=C(C(=O)OCc2ccccc2)C(c2ccc(C)o2)C2=C(CCCC2=O)N1 (stereo not given) do in these assays?
ABHD4 inh: -4; SIAE inh: 33*; HTRA1 inhibitor: -5; PRMT1 inh: 2; TCR CD3 inh: 3

What do the screens show for `O=C(NC1CCCCN(Cc2ccc(Cl)cc2)C1=O)c1ccc(-c2ccccc2)cc1` (stereo not given)?
ABHD4 inh: -15; SIAE inh: -14; PRMT1 inh: -3

Results for O=C1NC(Cc2cnc[nH]2)C(=O)N2CCCC12 (stereo not given) ?
ABHD4 inh: 0; SIAE inh: -11; PRMT1 inh: 7; TCR CD3 inh: 1
